Assay results reported in ChEMBL document CHEMBL1795311, “Synthesis, antiproliferative activity, and mechanism of action of a series of 2-{[(2E)-3-phenylprop-2-enoyl]amino}benzamides” (Eur J Med Chem, 2011).
Values belong to the compound of their own block, whether it stands above or below them.

What was measured:
HOP-92 = assay: Growth inhibition of human HOP92 cells after 48 hrs by SRB assay; format: functional; conditions: HOP-92, 48 h
Method in brief: (§1)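 NCI DTP panel cells grown in RPMI 1640 with 5% FBS and 2 mM L-glutamine, preincubated 24 h, then given five concentrations (10-fold or ½-log dilutions from DMSO stock) for 48 h at 37 °C. Cells fixed with TCA, stained with SRB, absorbance read at 515 nm, with time-zero plates as reference.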

NCI-H460 = assay: Growth inhibition of human NCI-H460 cells after 48 hrs by SRB assay; format: functional; conditions: NCI-H460, 48 h; method in brief: as §1
TK-10 = assay: Growth inhibition of human TK10 cells after 48 hrs by SRB assay; format: functional; conditions: TK-10, 48 h
Method in brief: (§2)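 Run by the NCI Developmental Therapeutics Program: cells in RPMI 1640 with 5% FBS and 2 mM L-glutamine, plated at 5000–40,000 cells/well and grown 24 h before dosing. Drug (DMSO stock) given at five concentrations for 48 h at 37 °C, 5% CO2. Adherent cells fixed with cold TCA, stained with 0.4% SRB and read at 515 nm. GI50, TGI and LC50 taken from the time-zero, control and treated absorbances.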

A498 = assay: Growth inhibition of human A498 cells after 48 hrs by SRB assay; format: functional; conditions: A498, 48 h; method in brief: as §1
SW-620 = assay: Growth inhibition of human SW620 cells after 48 hrs by SRB assay; format: functional; conditions: SW-620, 48 h; method in brief: as §2
Malme-3M = assay: Growth inhibition of human MALME-3M cells after 48 hrs by SRB assay; format: functional; method in brief: as §1
COLO 205 = assay: Growth inhibition of human COLO205 cells after 48 hrs by SRB assay; format: functional; conditions: COLO 205, 48 h; method in brief: as §1
786-0 = assay: Growth inhibition of human 786-0 cells after 48 hrs by SRB assay; format: functional; conditions: 786-0, 48 h; method in brief: as §1
SF-539 = assay: Growth inhibition of human SF539 cells after 48 hrs by SRB assay; format: functional; conditions: SF-539, 48 h; method in brief: as §1
DU-145 = assay: Growth inhibition of human DU145 cells after 48 hrs by SRB assay; format: functional; conditions: DU-145, 48 h; method in brief: as §1
SN12C = assay: Growth inhibition of human SN12C cells after 48 hrs by SRB assay; format: functional; method in brief: as §2
NCI-H226 = assay: Growth inhibition of human NCI-H226 cells after 48 hrs by SRB assay; format: functional; conditions: NCI-H226, 48 h; method in brief: as §1
HL-60 = assay: Growth inhibition of human HL60 cells after 48 hrs by SRB assay; format: functional; conditions: HL-60, 48 h; method in brief: as §1
K562 [1] = assay: Growth inhibition of human K562 cells after 48 hrs by trypan blue assay; format: functional, cell-based; conditions: K562, 48 h
SK-MEL-5 = assay: Growth inhibition of human SK-MEL-5 cells after 48 hrs by SRB assay; format: functional; conditions: SK-MEL-5, 48 h; method in brief: as §2
HT-29 = assay: Growth inhibition of human HT-29 cells after 48 hrs by SRB assay; format: functional; conditions: HT-29, 48 h; method in brief: as §1
NCI-H23 = assay: Growth inhibition of human NCI-H23 cells after 48 hrs by SRB assay; format: functional; conditions: NCI-H23, 48 h; method in brief: as §1
ACHN = assay: Growth inhibition of human ACHN cells after 48 hrs by SRB assay; format: functional; method in brief: as §1
PC-3 = assay: Growth inhibition of human PC3 cells after 48 hrs by SRB assay; format: functional; conditions: PC-3, 48 h; method in brief: as §1
OVCAR-3 = assay: Growth inhibition of human OVCAR3 cells after 48 hrs by SRB assay; format: functional; conditions: OVCAR-3, 48 h; method in brief: as §1
LOX IMVI = assay: Growth inhibition of human LOXIMVI cells after 48 hrs by SRB assay; format: functional; method in brief: as §1
SK-OV-3 = assay: Growth inhibition of human SKOV3 cells after 48 hrs by SRB assay; format: functional; conditions: SK-OV-3, 48 h; method in brief: as §2
SNB-19 = assay: Growth inhibition of human SNB19 cells after 48 hrs by SRB assay; format: functional; conditions: SNB-19, 48 h; method in brief: as §2
SF-268 = assay: Growth inhibition of human SF268 cells after 48 hrs by SRB assay; format: functional; conditions: SF-268, 48 h; method in brief: as §1
UACC-62 = assay: Growth inhibition of human UACC62 cells after 48 hrs by SRB assay; format: functional; conditions: UACC-62, 48 h; method in brief: as §2
NCI-H522 = assay: Growth inhibition of human NCI-H522 cells after 48 hrs by SRB assay; format: functional; conditions: NCI-H522, 48 h; method in brief: as §1
HCT-116 = assay: Growth inhibition of human HCT116 cells after 48 hrs by SRB assay; format: functional; conditions: HCT-116, 48 h; method in brief: as §1
A549 = assay: Growth inhibition of human A549 cells after 48 hrs by SRB assay; format: functional; conditions: A549, 48 h; method in brief: as §1
SF-295 = assay: Growth inhibition of human SF295 cells after 48 hrs by SRB assay; format: functional; conditions: SF-295, 48 h; method in brief: as §1
KM12 = assay: Growth inhibition of human KM12 cells after 48 hrs by SRB assay; format: functional; conditions: KM12, 48 h; method in brief: as §1
K562 [2] = assay: Growth inhibition of human K562 cells after 48 hrs by SRB assay; format: functional; conditions: K562, 48 h; method in brief: as §1
K562 [3] = assay: Antiproliferative activity against human K562 cells at 10 uM after 48 hrs by trypan blue assay; format: functional; conditions: K562, 48 h, read-out: GI
MOLT-4 = assay: Growth inhibition of human MOLT4 cells after 48 hrs by SRB assay; format: functional; conditions: MOLT-4, 48 h; method in brief: as §1
HOP-62 = assay: Growth inhibition of human HOP62 cells after 48 hrs by SRB assay; format: functional; conditions: HOP-62, 48 h; method in brief: as §1
CCRF-CEM = assay: Growth inhibition of human CCRF-CEM cells after 48 hrs by SRB assay; format: functional; method in brief: as §1
OVCAR-8 = assay: Growth inhibition of human OVCAR8 cells after 48 hrs by SRB assay; format: functional; conditions: OVCAR-8, 48 h; method in brief: as §1
U-251 = assay: Growth inhibition of human U251 cells after 48 hrs by SRB assay; format: functional; conditions: U-251, 48 h; method in brief: as §2
SK-MEL-28 = assay: Growth inhibition of human SK-MEL-28 cells after 48 hrs by SRB assay; format: functional; conditions: SK-MEL-28, 48 h; method in brief: as §2
SNB-75 = assay: Growth inhibition of human SNB75 cells after 48 hrs by SRB assay; format: functional; conditions: SNB-75, 48 h; method in brief: as §2
UACC-257 = assay: Growth inhibition of human UACC257 cells after 48 hrs by SRB assay; format: functional; conditions: UACC-257, 48 h; method in brief: as §2
RPMI-8226 = assay: Growth inhibition of human RPMI8226 cells after 48 hrs by SRB assay; format: functional; conditions: RPMI-8226, 48 h; method in brief: as §1
MCF7 = assay: Growth inhibition of human MCF7 cells after 48 hrs by SRB assay; format: functional; conditions: MCF7, 48 h; method in brief: as §1
RXF 393 = assay: Growth inhibition of human RXF393 cells after 48 hrs by SRB assay; format: functional; conditions: RXF 393, 48 h; method in brief: as §1
M14 = assay: Growth inhibition of human M14 cells after 48 hrs by SRB assay; format: functional; conditions: M14, 48 h; method in brief: as §1
HCC 2998 = assay: Growth inhibition of human HCC2998 cells after 48 hrs by SRB assay; format: functional; conditions: HCC 2998, 48 h; method in brief: as §1
MDA-MB-231 = assay: Growth inhibition of human MDA-MB-231 cells after 48 hrs by SRB assay; format: functional; conditions: MDA-MB-231, 48 h; method in brief: as §1

- GI50 (NCI-H460): 453 nM
- GI50 (SW-620): 541 nM
- GI50 (COLO 205): 343 nM
- GI50 (786-0): 1430 nM
- GI50 (DU-145): 477 nM
- GI50 (NCI-H226): 1090 nM
- GI50 (HL-60): 54.2 nM
- IC50 (K562 [1]): 570 nM
- GI50 (SK-MEL-5): 383 nM
- GI50 (HT-29): 367 nM
- GI50 (NCI-H23): 840 nM
- GI50 (ACHN): 3700 nM
- GI50 (PC-3): 628 nM
- GI50 (OVCAR-3): 353 nM
- GI50 (SK-OV-3): 744 nM
- GI50 (NCI-H522): 303 nM
- GI50 (HCT-116): 430 nM
- GI50 (A549): 2650 nM
- GI50 (K562 [2]): 920 nM
- GI50 (MOLT-4): 202 nM
- GI50 (CCRF-CEM): 341 nM
- GI50 (OVCAR-8): 1060 nM
- GI50 (U-251): 501 nM
- GI50 (SK-MEL-28): 2510 nM
- GI50 (RPMI-8226): 347 nM
- GI50 (MCF7): 450 nM
- GI50 (HCC 2998): 1250 nM
- GI50 (MDA-MB-231): 596 nM
SMILES: NC(=O)c1cc(I)ccc1NC(=O)/C=C/c1ccccc1
- GI50 (HOP-92): 21200 nM
- GI50 (TK-10): 3150 nM
- GI50 (A498): 2700 nM
- GI50 (Malme-3M): 1600 nM
- GI50 (SF-539): 445 nM
- GI50 (SN12C): 635 nM
- GI50 (LOX IMVI): 3750 nM
- GI50 (SNB-19): 586 nM
- GI50 (SF-268): 2310 nM
- GI50 (UACC-62): 632 nM
- GI50 (SF-295): 350 nM
- GI50 (KM12): 499 nM
- inhibition of growth at 10 µM (K562 [3]): 74.5%
- GI50 (HOP-62): 800 nM
- GI50 (SNB-75): 245 nM
- GI50 (UACC-257): 14300 nM
- GI50 (RXF 393): 3020 nM
- GI50 (M14): 429 nM

- GI50 (NCI-H460): 1760 nM
- GI50 (SW-620): 1990 nM
- GI50 (COLO 205): 1680 nM
- GI50 (786-0): 2320 nM
- GI50 (DU-145): 2160 nM
- GI50 (NCI-H226): 3000 nM
- GI50 (HL-60): 1420 nM
- IC50 (K562 [1]): 2500 nM
- GI50 (SK-MEL-5): 373 nM
- GI50 (HT-29): 1940 nM
- GI50 (NCI-H23): 3370 nM
- GI50 (ACHN): 4750 nM
- GI50 (PC-3): 3150 nM
- GI50 (OVCAR-3): 1300 nM
- GI50 (SK-OV-3): 2300 nM
- GI50 (NCI-H522): 2080 nM
- GI50 (HCT-116): 1980 nM
- GI50 (A549): 3770 nM
- GI50 (K562 [2]): 845 nM
- GI50 (MOLT-4): 3950 nM
- GI50 (CCRF-CEM): 2960 nM
- GI50 (OVCAR-8): 3890 nM
- GI50 (U-251): 2140 nM
- GI50 (SK-MEL-28): 2880 nM
- GI50 (RPMI-8226): 2790 nM
- GI50 (MCF7): 1740 nM
- GI50 (HCC 2998): 487 nM
- GI50 (MDA-MB-231): 2480 nM
SMILES: NC(=O)c1cc(Cl)ccc1NC(=O)/C=C/c1ccccc1
- GI50 (HOP-92): 2870 nM
- GI50 (TK-10): 5510 nM
- GI50 (A498): 3610 nM
- GI50 (Malme-3M): 2680 nM
- GI50 (SF-539): 2050 nM
- GI50 (SN12C): 3960 nM
- GI50 (LOX IMVI): 4330 nM
- GI50 (SNB-19): 3180 nM
- GI50 (SF-268): 2900 nM
- GI50 (UACC-62): 2520 nM
- GI50 (SF-295): 1400 nM
- GI50 (KM12): 1690 nM
- inhibition of growth at 10 µM (K562 [3]): 64%
- GI50 (HOP-62): 3150 nM
- GI50 (SNB-75): 1840 nM
- GI50 (UACC-257): 15100 nM
- GI50 (RXF 393): 1710 nM
- GI50 (M14): 1710 nM
